Source: PubChem (several laboratories)
In the library only some 1.3% were active in any assay of this set; here they are far more common.
TPT1 inh: Candida albicans TPT1 enzyme inhibitors, primary screen, biochemical, fluorescence polarization; recombinant caTPT1, FP RNA substrate dephosphorylation; inhibition, % at 5 µM; 300,000 tested, 0.81% active; AID 1962, 2009;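 active = inhibition above the mean of all tested compounds plus 3 SD, set per screening campaign, cut at about 24% in these data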
Rpn11 inh: Rpn11 (PSMD14) deubiquitinase inhibitors, primary screen, biochemical, fluorescence polarization, uHTS; 26S proteasome non-ATPase regulatory subunit 14 (Homo sapiens), O00487; 360,000 tested, 0.59% active; AID 588493, 2011; inhibition, % at 20 µM; human 26S proteasome, Ub4-pepOG fluorescence polarization; 20S core pre-blocked with epoxomicin;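 active = inhibition at 20 µM, scaled to each plate's controls, above about 33%, limit read from the data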
Target sequence (O00487 whole entry, looked up): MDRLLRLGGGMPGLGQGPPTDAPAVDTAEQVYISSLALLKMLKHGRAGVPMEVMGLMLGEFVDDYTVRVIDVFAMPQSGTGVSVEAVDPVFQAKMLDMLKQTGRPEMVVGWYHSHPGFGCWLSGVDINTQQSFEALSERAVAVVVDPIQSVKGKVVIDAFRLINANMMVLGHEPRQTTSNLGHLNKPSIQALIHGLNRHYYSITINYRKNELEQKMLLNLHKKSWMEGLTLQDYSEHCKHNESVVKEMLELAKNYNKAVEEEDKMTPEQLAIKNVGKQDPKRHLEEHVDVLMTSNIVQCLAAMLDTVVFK
Xi reactivation: activators of inactive X chromosome reactivation, primary screen, imaging, XiGFP fibroblasts, GFP high-content imaging, set 2. AID 743238, 2013. activation, % at 7.58 µM. XiGFP mouse fibroblasts, % GFP-positive cells imaging, 3 d; cells co-treated with 5-aza-dC sensitizer; scaled so ellipticine positive control = 100%. 360,000 tested, 0.055% active;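 active = mean normalized replicate activation at least 10% and every replicate at or above 10%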
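Material: XiGFP fibroblasts, SV40-immortalized. Buffer or medium: DMEM plus 5-aza-dC sensitizer. Compound: single concentration per compound, delivered by pin transfer. Times: 3 days compound exposure. Controls: ellipticine 6 µM.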
aDG glyco up: activators of alpha-DG glycosylation, primary screen, uHTS, Pro5-aDG cells, AlphaScreen; alpha-DG glycosylation AlphaScreen (IIH6); 0% Pro5, 100% B10-LARGE cell signal; activation, % at 10 µM; 360,000 tested, 0.22% active; AID 624168, 2012;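 active = activation of at least 8% versus controls, or a plate z-score of at least 8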;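 note: Pro5 are CHO cells carrying HIG-tagged alpha-DG that lacks glycosylation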
CSN inh: inhibitors of CSN-mediated cullin deneddylation, primary screen, biochemical, fluorescence polarization, uHTS | 360,000 tested, 0.38% active | COP9 signalosome complex subunit 5 (Homo sapiens), Q92905 | AID 651999, 2013 | Purified CSN, SCF-Nedd8-OG deneddylation | inhibition, % at 12.5 µM;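 active = pattern-corrected inhibition above about 35%, with an unprinted fluorescence ratio check between 0.5 and 1.5, limit read from the data, passing the limit was not always enough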
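Test system: Human Csn5 produced in HEK293T cells | Compound: 12.5 µM single point | Times: 90 min, room temperature | Signal: Fluorescence polarization readout | Read-out basis: % inhibition of substrate cleavage by Csn5 | Controls: no-enzyme wells high, enzyme-with-substrate wells low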
HNF4A DNA FP: change in binding of human HNF4A to DNA, primary screen, biochemical, fluorescence polarization, FITC-DNA | 1 h | activity change, % at 10 µM | 360,000 tested, 0.3% active | AID 1224865, 2016; in the data active = activity change above about 30%, passing the limit was not always enough
TPT1 inh confirm: Candida albicans TPT1 inhibitors, confirmation, biochemical, fluorescence polarization, triplicate | shares compounds with TPT1 inh | recombinant caTPT1, RNase T1 coupled | inhibition, % at 5 µM | 2,400 tested, 74% active | AID 2149, 2009;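 active = inhibition above the primary screen limit, the mean inhibition of all tested compounds plus 3 SD, cut at about 25% in these data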
RNase T1 inh: RNase T1 inhibitors, counter-screen for TPT1 inhibitor project, biochemical, fluorescence polarization. inhibition, % at 5 µM. RNase T1 cleavage, 1536-well. AID 2153, 2009. shares compounds with TPT1 inh. 2,400 tested, 83% active;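 active = inhibition above the solvent-only control well mean plus 3 SD, limit set per screening run, cut at about 23% in these data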;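 note: inhibitors block cleavage so intact labeled substrate keeps polarization high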
Target sequence (P00651 whole entry, looked up): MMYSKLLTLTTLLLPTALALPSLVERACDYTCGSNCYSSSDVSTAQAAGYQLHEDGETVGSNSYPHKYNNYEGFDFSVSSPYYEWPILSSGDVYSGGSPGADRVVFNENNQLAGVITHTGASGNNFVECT
Numbers stand for hits; . = inactive; / = not tested or not shown.

SMILES | TPT1 inh | Rpn11 inh | Xi reactivation | aDG glyco up | CSN inh | HNF4A DNA FP | TPT1 inh confirm | RNase T1 inh
COC(=O)[C@@H]1[C@@H](CO)[C@@H]2Cn3c(ccc(-c4ccccc4F)c3=O)[C@H]1N2Cc1ccccc1 | / | / | . | / | / | / | / | /
COC(=O)[C@@H]1[C@@H](CO)[C@@H]2Cn3c(ccc(-c4cccc(F)c4)c3=O)[C@H]1N2Cc1cccnc1 | / | / | . | / | / | / | / | /
CN1/C(=C\C=C2C(=O)NC(=S)NC2=O)C(C)(C)c2ccccc21 | / | . | . | . | . | . | / | /
O=c1[nH]c(=O)n(-c2ccc(F)cc2)c(O)c1/C=C1\C=Nc2ccccc21 | 51 | . | . | . | . | . | 70 | 77
CCC(=O)N1[C@@H]2Cn3c(ccc(-c4ccc(F)cc4)c3=O)[C@H]1[C@@H](C(=O)OC)[C@@H]2CO | / | / | . | / | / | / | / | /
COC(=O)C[C@H]1CC[C@@H]2NC[C@H](O)COC[C@H]2O1 | / | / | . | / | / | / | / | /
CC(C)NC(=O)N1C[C@@H]2N[C@H](C1)C2c1ccc(Br)cc1 (stereo not given in full) | / | / | . | / | / | / | / | /
Cc1ccccc1N1C(=O)/C(=C/c2ccco2)C(=O)NC1=S | 80 | / | / | / | / | / | 80 | .
O=C1NC(=O)N(c2ccc(Br)cc2)C(=O)/C1=C/c1ccsc1 | 30 | . | . | . | . | . | . | .
COc1cc(/C=C2\C(=O)NC(=O)N(c3ccc(C)cc3)C2=O)cc(OC)c1O | 31 | . | . | . | . | . | . | .
CCCCn1c(NC(=O)c2ccc(Br)o2)c(C(=O)OCC)c2nc3ccccc3nc21 | . | . | . | . | . | . | / | /
O=C(O)Cn1cc(/C=C2\C(=O)NC(=O)N(c3ccc(Br)cc3)C2=O)c2ccccc21 | 37 | . | . | . | . | . | 41 | 51
N#C/C(=C\c1ccc(O)cc1)C(=O)O | / | . | . | . | . | . | / | /
COC(=O)[C@H]1[C@H](CO)[C@H]2Cn3c(ccc(-c4ccccc4F)c3=O)[C@@H]1N2Cc1cccnc1 | / | / | . | / | / | / | / | /
CCOC(=O)c1c(/N=C/C2C(=O)NC(=S)NC2=O)sc2c1CCC2 | 113 | / | / | . | . | . | . | 33
O=c1[nH]c(=O)n(Cc2ccccc2)c(O)c1/C=C1\C=Nc2ccccc21 | 58 | / | . | . | . | . | . | 27
N#CC(C#N)=Cc1ccc(N2CCCC2)cc1 | 63 | . | . | . | . | . | 69 | 84
CS(=O)(=O)N1CC2NC(C1)C2c1ccc(Br)cc1 (stereo not given) | / | / | . | / | / | / | / | /
C=CCNC(=S)/N=C/c1c(O)[nH]c(=O)[nH]c1=O | 26 | . | . | . | . | . | . | 23
CCN1C(=O)C(=Cc2ccc(C)s2)C(=O)N(CC)C1=S | 31 | / | . | . | . | . | . | .
O=C(Cc1cccnc1)N1CCCCN2[C@H](CO)[C@H](c3ccc(/C=C/c4ccccc4)cc3)[C@@H]2C1 | / | / | . | / | / | / | / | /
COc1ccc(-n2c(O)c(/C=C3\C=Nc4ccc(Br)cc43)c(=O)[nH]c2=O)c(OC)c1 | 39 | . | . | . | . | . | . | .
O=C(Cc1ccccn1)N1CCCCN2[C@@H](CO)[C@H](c3ccc(-c4ccccc4F)cc3)[C@@H]2C1 | / | / | . | / | / | / | / | /
O=c1[nH]c(=O)n(-c2ccccc2F)c(O)c1/C=C1\C=Nc2ccccc21 | 56 | . | . | . | . | . | . | 29
CC(C)n1c(=O)c(C=Nc2cccc([N+](=O)[O-])c2)c(O)n(CCc2ccccc2)c1=O | 43 | . | . | . | . | . | . | .
SMILES | TPT1 inh | Rpn11 inh | Xi reactivation | aDG glyco up | CSN inh | HNF4A DNA FP | TPT1 inh confirm | RNase T1 inh
Cc1cccc(N2C(=O)NC(=O)/C(=C\c3ccc4c(c3)CCCN4Cc3ccccc3)C2=O)c1 | 92 | / | . | . | . | . | 152 | 141
Cn1c(O)c(/C=C2\C=Nc3ccc(Br)cc32)c(=O)n(C)c1=O | 28 | . | . | . | . | . | . | .
CC(C)CC#Cc1ccc([C@@H]2[C@H]3CN(C(=O)Cc4ccccn4)CCCCN3[C@H]2CO)cc1 | / | / | . | / | / | / | / | /
Cc1ccc(N2C(=O)NC(=O)/C(=C\c3cn(CC(=O)O)c4ccccc34)C2=O)cc1 | . | . | . | . | . | . | / | /
O=C(Cc1ccccn1)N1CCCCN2[C@H](CO)[C@H](c3ccc(-c4ccc(F)cc4)cc3)[C@H]2C1 | / | / | . | / | / | / | / | /
N#Cc1c(/N=C/c2ccc(O)cc2O)sc2c1C1CCN2CC1 | 65 | . | . | . | . | 40 | 106 | 107
O=C1NC(=O)N(c2cccc(Br)c2)C(=O)/C1=C/c1ccsc1 | 91 | . | . | . | . | . | 70 | 72
CC1(C)OC(c2ccccc2)=C/C(=C/C=C2C(=O)NC(=S)NC2=O)O1 | 129 | / | . | / | / | / | 77 | 76
CCN1C(=O)NC(=O)/C(=C\c2cn(CC(=O)N3CCCC3)c3ccccc23)C1=O | . | . | . | . | . | . | / | /
COC(=O)[C@@H]1[C@@H](CO)[C@@H]2Cn3c(ccc(-c4ccccc4F)c3=O)[C@H]1N2Cc1cccnc1 | / | / | . | / | / | / | / | /
N#Cc1cccc(-c2ccc([C@H]3[C@@H](CO)N4CCCCN(C(=O)Cc5ccncc5)C[C@@H]34)cc2)c1 | / | / | . | / | / | / | / | /
CN(C)c1ccc(C=C(C#N)C#N)cc1 | 40 | . | . | . | . | . | 48 | 60
O=C1NC(=O)N(c2ccccc2F)C(=O)/C1=C/c1cn(CC(=O)N2CCOCC2)c2ccccc12 | 28 | / | . | / | / | / | . | .
CCOc1ccc(N2C(=O)/C(=C/c3ccco3)C(=O)NC2=S)cc1 | 47 | / | / | . | . | . | . | .
O=C1NC(=S)N(c2ccccc2F)C(=O)/C1=C\c1cccs1 | . | . | . | . | . | . | / | /
Cn1c(O)c(C=Nc2ccc(Br)cc2)c(=O)n(C)c1=O | . | . | . | . | . | . | / | /
O=C(O)c1ccc(/C=C/c2nc3ccccc3c(=O)n2-c2ccc(Br)cc2)cc1 | . | . | . | . | . | . | / | /
CC(C)n1c(=O)c(C=Nc2ccc(S(N)(=O)=O)cc2)c(O)n(Cc2ccco2)c1=O | 42 | . | . | . | . | . | . | .
CCCNC(=O)[C@@H]1[C@@H](CO)[C@@H]2Cn3c(cccc3=O)[C@@H]2N1CC | / | / | . | / | / | / | / | /
Cn1c(O)c(C=Nc2cccc(C(F)(F)F)c2)c(=O)n(C)c1=O | . | . | . | . | . | . | / | /
